From PubChem BioAssay
Most compounds without a hit are left out; they make up all but 3.9% or so of the library.
Jurkat NFkB inh: lowers PMA/ionomycin-induced NF-kB signal in Jurkat cells; 330,000 compounds, 0.53% hits; inhibition, % at 4 µM; PMA/ionomycin-induced NF-kB luciferase reporter, luminescence; in the data active = inhibition above about 50%
UPR XBP1 act: activators of adaptive arm of unfolded protein response (XBP1) | CHO-XBP1 luciferase reporter, IRE1-XBP1 UPR activation, luminescence; percent of tunicamycin response, DMSO as zero | activation, % at 20 µM | 330,000 compounds, 0.33% hits | AID 463104;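 active = versus positive control, 20 µM dose yields 30% or more activation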;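 also: 100% = tunicamycin at 10 µg/mL and 0% = DMSO only wells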
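Material – CHO cell line with stable XBP1 luciferase reporter · Buffer or medium – F12 plus 10% FBS · Compound – single point, 20 µM final compound, 1% DMSO · Schedule – 16-18 h cell attachment at 37 °C, then 6 h compound exposure · Signal – Steady-Glo luminescence read · Benchmarks – high control tunicamycin 10 µg/mL final, low control DMSO vehicle only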
697 NFkB inh: lowers PMA/ionomycin-induced NF-kB signal in 697 B cells; AID 435022; 330,000 compounds, 0.33% hits; 697 B-cell NF-kB luciferase reporter, 16 h; inhibition, % at 4 µM; in the data active = inhibition above about 35%
CHOP inhibitor: CHOP inhibition in unfolded protein response; CHO-K1 CHOP-promoter luciferase, tunicamycin-induced, 15-18 h; inhibition, % at 10 µM; 220,000 compounds, 3.8% hits;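 active = compounds that reduced the stress-induced luciferase reporter signal by more than about 70% of percent inhibition, limit read from the data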;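 also: 0% = tunicamycin plus vehicle and 100% = wells without tunicamycin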
CHOP UPR activ: activators of apoptotic arm of unfolded protein response (CHOP) | CHO-CHOP luciferase reporter, UPR activation, luminescence; percent of tunicamycin response over DMSO baseline | activation, % at 10 µM | 330,000 compounds, 0.34% hits | AID 449763;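 active = at 10 µM dose, activation of 40% or more, normalized to positive control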;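 also: 100% = tunicamycin at 10 µg/mL and 0% = DMSO alone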
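Evaluation: % reporter activation, DMSO baseline versus tunicamycin full activation; System: CHO-CHOP luciferase reporter cell line; Input: 500 cells/well; Incubation: 6 h compound treatment, 37 °C; Measured by: Steady-Glo luciferase luminescence; Dosing: one dose, 10 µM in 0.5% DMSO; Buffer or medium: F12 medium, 10% FBS; Benchmarks: positive tunicamycin 10 µg/mL, negative DMSO alone.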
Gli-Sufu antag: antagonists of Gli-Sufu signaling; AID 588413; inhibition, % at 5 µM; 340,000 compounds, 0.74% hits; Sufu-KO-LIGHT fibroblasts, Gli luciferase reporter luminescence;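 active = inhibition above about 55%, limit read from the data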;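 also: 0% = DMSO-treated cells and 100% = wells with medium but no cells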
Gli-Sufu confirm: confirmation of Gli-SUFU pathway antagonists | Sufu-KO-LIGHT cells, Gli luciferase reporter, luminescence | inhibition, % at 5 µM | AID 602428 | shares compounds with Gli-Sufu antag | 2,500 compounds, 40% hits;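 active = mean inhibition at 5 µM reaching about 45%, limit read from the data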;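 also: plate controls were DMSO-treated cells for no effect and wells lacking cells for full effect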
SufuKO cytotox: cytotoxic in Gli-SUFU antagonist counter-screen; 2,500 compounds, 32% hits; Sufu-KO-LIGHT cells cytotoxicity, ATP luminescence; cytotoxicity, % at 5 µM; shares compounds with Gli-Sufu antag;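 active = mean cytotoxicity at 5 µM above about 25%, limit read from the data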;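 also: cells exposed to compound overnight for roughly 16 to 18 hours; plate controls were DMSO wells with cells for no effect and medium without cells for full effect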
Wnt3a cs: Wnt3a reporter inhibition counter-screen | inhibition, % at 6.25 µM | 2,500 compounds, 20% hits | shares compounds with Gli-Sufu antag | Wnt-LIGHT cells, Wnt3a-driven luciferase reporter, luminescence;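 active = mean inhibition above about 25%, limit read from the data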
The depositor's hits bear a star; · = no result given.

SMILES	Jurkat NFkB inh	UPR XBP1 act	697 NFkB inh	CHOP inhibitor	CHOP UPR activ	Gli-Sufu antag	Gli-Sufu confirm	SufuKO cytotox	Wnt3a cs
CCOc1ccc2c(c1)s/c(=N\S(=O)(=O)c1ccc(OC)cc1)n2C(F)F	10.4	-1.9	3.4	56.8	-0.4	54.9	11.0	-0.8	-4.6
O=C1c2ccccc2NC(c2cccc(F)c2)N1Cc1ccco1 (stereo not drawn)	-14.0	-1.0	-9.2	9.8	1.1	64.6*	20.3	14.8	-9.7
O=c1c2ccccc2sc2c(CO)ccc(NCCN3CCCCC3)c12	·	·	·	·	·	52.5	40.7	20.0	-155.1
CC(C)N(Cc1ccccc1)S(=O)(=O)c1ccc(F)cc1	18.5	-1.3	-10.2	·	0.4	59.4*	48.7*	33.6*	32.8*
Nc1nc(SCC(=O)Nc2cccc(Oc3ccccc3)c2)n[nH]1	-3.1	1.3	-2.1	-1.6	-0.9	53.5	20.2	2.4	-5.5
COC1C(CO)OC(n2c3c(Cl)cccc3c3c4c(c5c6cccc(Cl)c6[nH]c5c32)C(=O)NC4=O)C(O)C1O (stereo not drawn)	·	·	·	·	·	61.7*	37.1	25.7*	29.7*
O=C(Nc1ccc(C(=O)O)cc1)Nc1ccc([N+](=O)[O-])cc1	16.0	-4.5	-1.9	·	1.9	13.2	·	·	·
CC(=O)c1cnc(Nc2ccccc2)s1	-23.0	-0.1	4.1	21.2	-1.5	56.9*	10.5	7.7	-92.1
CCOC(=O)C1=C(C)Nc2nnnn2C1c1ccccc1Cl (stereo not drawn)	-2.0	0.4	8.3	-6.4	0.3	5.6	·	·	·
CCC[N+]1(CC#CCC(c2ccccc2)c2ccccc2)CCCCC1	34.5	1.2	2.9	·	-0.4	84.2*	87.7*	49.0*	36.0*
COc1ccc(N2CCN(C3CC(=O)N(C)C3=O)CC2)cc1 (stereo not drawn)	10.7	1.7	6.6	21.5	-1.9	67.0*	25.2	0.9	8.9
COc1ccc(NC(=O)c2c(F)cccc2Cl)cc1S(=O)(=O)N1CCOCC1	-3.1	-2.8	-6.3	·	-1.2	1.7	·	·	·
CC(C)N1CCC(N2CCN(CCCc3ccccc3)CC2CCO)CC1 (stereo not drawn)	-12.8	1.4	15.8	5.5	-1.8	60.2*	13.3	27.4*	-6.1
COc1cc(CNC(=O)c2ccccc2NC(=O)C2=C(C)OCCS2)cc(OC)c1OC	7.8	1.5	11.9	·	5.5	90.9*	17.2	0.0	-18.7
COc1cccc(CN2C(=O)NC3(CCCCCC3)C2=O)c1	0.4	3.5	6.1	·	-0.3	17.1	·	·	·
CC12CCC(=O)C=C1CCC1C2CCC2(C)C(c3csc(N)n3)CCC12 (stereo not drawn)	·	·	·	·	·	58.2*	61.8*	39.8*	46.3*
CC1/C(=N/O)CC(c2ccccc2)NC1c1ccccc1 (stereo not drawn)	0.8	-3.6	-9.1	47.4	6.2	1.1	·	·	·
Cc1cc(SCC(=O)Nc2ccc3[nH]c(=O)[nH]c3c2)nc2ccccc12	-1.5	5.5	-5.5	·	1.2	-7.8	·	·	·
CCCn1c(N)c(C(=O)CSc2nc(C3CC3)n(-c3ccccc3)n2)c(=O)[nH]c1=O	3.2	0.4	7.2	·	0.7	-5.8	·	·	·
Cc1cc(N/N=C/c2cccc([N+](=O)[O-])c2)nc(-n2nc(C)cc2C)n1	-0.3	0.9	10.7	35.8	-0.1	4.8	·	·	·
NC(=O)CSc1nnc(-c2ccc(S(=O)(=O)N3CCCC3)cc2)n1CC1CCCO1 (stereo not drawn)	-10.1	-4.2	7.8	15.7	-2.2	-1.5	·	·	·
CC12CCC(=O)C=C1CCC1C2C(O)CC2(C)C(c3csc(N)n3)CCC12 (stereo not drawn)	·	·	·	·	·	58.9*	61.2*	18.2	31.9*
CCOC(=O)[C@H]1[C@H]2COc3ccccc3[C@@H]2N2C(=O)c3ccccc3NC(=O)[C@@]12C	-3.8	-0.5	24.8	·	-0.5	7.4	·	·	·
